Measurements published in ChEMBL document CHEMBL2346587, “Design, synthesis, and evaluation of a water-soluble antofine analogue with high antiproliferative and antitumor activity” (Bioorg Med Chem, 2013).
pIC50: −log10 of the molar value. Converted amounts (≈) assume the structure as drawn.

Legend:
[1] = system: SNU-638; assay: Cytotoxicity against human SNU638 cells after 72 hrs by SRB assay; format: functional, cell-based; conditions: SNU-638, 72 h
In short: (§1)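 SRB growth assay: 5 × 10^3 cells/well exposed to a concentration series for 72 h; fixed in 10% TCA 30 min at 4 °C, stained with 0.4% SRB in 1% acetic acid 30 min, dye dissolved in 10 mM Tris pH 10.0, absorbance at 515 nm. Viability relative to vehicle control; IC50 by non-linear regression; at least three experiments. A549-Pa is a paclitaxel-resistant A549 subline.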

[2] = system: SK-HEP1; assay: Cytotoxicity against human SKHEP1 cells after 72 hrs by SRB assay; format: functional, cell-based; conditions: SK-HEP1, 72 h; in short: as §1
[3] = system: A549; assay: Cytotoxicity against human A549 cells after 72 hrs by SRB assay; format: functional, cell-based; conditions: A549, 72 h; in short: as §1
[4] = system: HCT-15; assay: Cytotoxicity against human HCT15 cells after 72 hrs by SRB assay; format: functional, cell-based; conditions: HCT-15, 72 h; in short: as §1
[5] = system: A549; assay: Cytotoxicity against human paclitaxel-resistant A549 cells after 72 hrs by SRB assay; format: functional, cell-based; conditions: A549, 72 h; in short: as §1
[6] = system: HCT-116; assay: Cytotoxicity against human HCT116 cells after 72 hrs by SRB assay; format: functional, cell-based; conditions: HCT-116, 72 h; in short: as §1
[7] = Thermodynamic solubility of the compound in phosphate buffer at pH 7.4; format: physicochemical; conditions: read-out: Therm_solubility
[8] = Thermodynamic solubility of the compound in 1:1 mixture of phosphate buffer:ethanol; format: physicochemical
[9] = target: ATP-dependent translocase ABCB1 (Homo sapiens, UniProt P08183); assay: Inhibition of P-gp activity in human paclitaxel-resistant A549 cells assessed as rhodamine 123 accumulation at 10 nM after 72 hrs by FACS analysis (reference value: 14.4 %); format: cell-based; design: scale not given: the % may be the effect or the level left; conditions: a549, 72 h, 0.01 µM
In short: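 Paclitaxel-resistant A549-Pa cells seeded at 1 × 10^5 cells/dish, pretreated with compound for 72 h, then loaded with rhodamine-123 in culture medium at 37 °C, 5% CO2, in the dark for 90 min. Cells were trypsinized, washed twice in ice-cold PBS, and analysed immediately by flow cytometry (488 nm laser; green fluorescence through a 530 nm band-pass filter).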

Sequence of ATP-dependent translocase ABCB1 (P08183 whole entry): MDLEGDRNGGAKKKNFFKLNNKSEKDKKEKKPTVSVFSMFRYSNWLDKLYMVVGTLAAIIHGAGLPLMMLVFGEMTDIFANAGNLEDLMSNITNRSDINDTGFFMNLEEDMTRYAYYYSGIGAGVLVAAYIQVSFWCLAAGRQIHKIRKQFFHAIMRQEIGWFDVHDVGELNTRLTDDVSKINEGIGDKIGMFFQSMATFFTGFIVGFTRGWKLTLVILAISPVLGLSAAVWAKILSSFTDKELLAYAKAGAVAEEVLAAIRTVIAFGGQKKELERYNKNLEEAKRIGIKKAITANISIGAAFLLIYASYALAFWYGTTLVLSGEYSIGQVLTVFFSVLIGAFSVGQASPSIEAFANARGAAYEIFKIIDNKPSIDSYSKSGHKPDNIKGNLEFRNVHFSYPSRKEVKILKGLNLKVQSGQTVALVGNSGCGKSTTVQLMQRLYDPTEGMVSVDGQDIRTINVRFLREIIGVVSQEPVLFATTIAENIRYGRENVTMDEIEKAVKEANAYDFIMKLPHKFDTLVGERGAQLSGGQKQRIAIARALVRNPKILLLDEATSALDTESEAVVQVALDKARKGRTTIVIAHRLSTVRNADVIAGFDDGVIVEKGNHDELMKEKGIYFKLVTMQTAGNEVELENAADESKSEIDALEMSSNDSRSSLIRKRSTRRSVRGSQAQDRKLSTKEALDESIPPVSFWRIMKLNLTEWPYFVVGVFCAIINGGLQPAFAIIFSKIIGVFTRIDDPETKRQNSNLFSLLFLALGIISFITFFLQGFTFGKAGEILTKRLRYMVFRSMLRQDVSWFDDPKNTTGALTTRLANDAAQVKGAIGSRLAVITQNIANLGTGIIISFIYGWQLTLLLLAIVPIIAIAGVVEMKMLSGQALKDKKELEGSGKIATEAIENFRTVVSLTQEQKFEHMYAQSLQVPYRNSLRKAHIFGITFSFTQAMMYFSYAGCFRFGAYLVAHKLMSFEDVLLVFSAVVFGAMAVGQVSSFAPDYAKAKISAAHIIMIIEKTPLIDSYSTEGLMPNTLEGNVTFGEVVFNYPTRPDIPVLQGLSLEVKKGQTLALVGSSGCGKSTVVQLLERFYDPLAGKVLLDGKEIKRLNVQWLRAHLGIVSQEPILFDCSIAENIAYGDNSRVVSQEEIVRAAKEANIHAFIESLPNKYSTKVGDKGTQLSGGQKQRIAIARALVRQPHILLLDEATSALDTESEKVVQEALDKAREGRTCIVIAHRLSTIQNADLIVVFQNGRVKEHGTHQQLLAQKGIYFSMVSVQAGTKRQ

Row | SMILES | pIC50 [1] | pIC50 [2] | pIC50 [3] | pIC50 [4] | pIC50 [5] | pIC50 [6] | solubility thermodynamic [7] | solubility thermodynamic ([8]; 1:1 mixture of phosphate buffer:ethanol, read-out: Therm_solubility) | Activity [9] | Therm_solubility ([8]; buffer)
1 | COc1ccc2c3c(c4cc(OC)c(OC)cc4c2c1)CC1CCCN1C3 (racemic) [(+/-)-ANTOFINE] | 7.68 | 7.80 | 7.70 | 7.60 | 7.66 | 7.96 | – | – | – | –
2 | COC(=O)C12CCCN1Cc1c(c3cc(OC)c(OC)cc3c3cc(OC)ccc13)C2 (racemic) | < 6.00 | < 6.00 | < 6.00 | < 6.00 | < 6.00 | < 6.00 | – | – | – | –
3 | COc1ccc2c3c(c4cc(OC)c(OC)cc4c2c1)CC1(CO)CCCN1C3 (racemic) | 7.04 | 7.00 | 6.78 | 6.75 | 6.69 | 7.28 | 656 µg/mL (≈ 1670 µM) | 1390 µg/mL (≈ 3540 µM) | – | –
4 | COc1ccc2c3c(c4cc(OC)c(OC)cc4c2c1)C[C@H]1CCCN1C3 [(-)-ANTOFINE] | 8.00 | 8.10 | 7.96 | 7.89 | 7.74 | 8.10 | < 1 µg/mL | – | 37.9% | 47 µg/mL
5 | COc1ccc2c3c(c4cc(OC)c(OC)cc4c2c1)CC1(C(=O)O)CCCN1C3 (racemic) | < 6.00 | < 6.00 | < 6.00 | < 6.00 | < 6.00 | < 6.00 | – | – | – | –
6 | COc1ccc2c3c(c4cc(OC)c(OC)cc4c2c1)C[C@]1(CO)CCCN1C3 | 5.83 | 6.27 | 5.64 | 5.85 | 5.44 | 6.10 | – | – | – | –
